Data: ChEMBL document CHEMBL4024771, “Optimization of Orally Bioavailable Enhancer of Zeste Homolog 2 (EZH2) Inhibitors Using Ligand and Property-Based Design Strategies: Identification of Development Candidate …” (J Med Chem, 2018)
≈ marks a conversion by molar mass, not a printed value.

Experiments:
[1] = biological target: Histone-lysine N-methyltransferase EZH2 (Homo sapiens, UniProt Q15910); assay: Inhibition of EZH2 in human KARPAS422 cells assessed as reduction in H3K27me3 level after 72 hrs by ELISA
Chain of Histone-lysine N-methyltransferase EZH2 (Homo sapiens, UniProt Q15910) (Q15910 whole entry): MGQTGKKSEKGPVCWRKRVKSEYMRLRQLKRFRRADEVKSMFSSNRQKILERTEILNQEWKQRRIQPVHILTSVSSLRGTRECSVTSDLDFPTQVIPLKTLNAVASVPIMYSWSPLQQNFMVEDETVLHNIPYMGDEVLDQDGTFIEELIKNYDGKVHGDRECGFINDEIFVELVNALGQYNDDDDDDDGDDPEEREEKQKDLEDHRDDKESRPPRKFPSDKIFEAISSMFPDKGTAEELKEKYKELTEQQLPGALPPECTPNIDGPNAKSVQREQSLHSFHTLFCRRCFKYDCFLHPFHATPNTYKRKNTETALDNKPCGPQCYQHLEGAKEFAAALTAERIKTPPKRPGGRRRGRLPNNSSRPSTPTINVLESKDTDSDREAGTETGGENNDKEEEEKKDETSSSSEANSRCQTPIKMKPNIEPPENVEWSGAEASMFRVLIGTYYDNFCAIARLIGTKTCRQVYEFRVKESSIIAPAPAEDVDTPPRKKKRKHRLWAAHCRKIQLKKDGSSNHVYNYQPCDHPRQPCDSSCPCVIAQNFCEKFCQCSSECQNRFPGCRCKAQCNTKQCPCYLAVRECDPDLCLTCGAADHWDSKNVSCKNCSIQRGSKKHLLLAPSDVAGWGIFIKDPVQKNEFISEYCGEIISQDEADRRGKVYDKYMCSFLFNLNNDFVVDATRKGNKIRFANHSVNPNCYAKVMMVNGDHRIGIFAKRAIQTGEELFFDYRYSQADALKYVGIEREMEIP

[2] = biological target: Histone-lysine N-methyltransferase EZH2 (Homo sapiens, UniProt Q15910, Y641N); assay: Inhibition of EZH2 Y641N mutant (unknown origin) using oligonucleosomes as substrate after 60 mins in presence of [3H]SAM by scintillation counting analysis
Chain of Histone-lysine N-methyltransferase EZH2 (Homo sapiens, UniProt Q15910, Y641N) (Q15910 whole entry Y641N): as the sequence (Q15910 whole entry) above, with Y641N counted along it

KARPAS-422 = assay: Antiproliferative activity against human KARPAS422 cells after 72 hrs by resazurin assay; type: functional, cell-based
[3] = Intrinsic clearance in human liver microsomes assessed per mg protein at 1 uM preincubated for 10 mins followed by NADPH addition measured after 45 mins by LC-MS/MS analysis; type: ADME, microsome; conditions: liver microsomes, read-out: CLH
Outline: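 Test compound (1 μM) with pooled liver microsomes (0.8 mg/mL protein) in 100 mM potassium phosphate pH 7.4, 10 min preincubation, started with 2 mM NADPH, 45 min at 37 °C, in triplicate. Samples quenched with cold methanol containing buspirone internal standard, analysed by LC−MS/MS. CLint derived from t1/2 of parent loss (log-linear slope).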

[4] = Kinetic solubility of the compound; type: physicochemical; conditions: for solubility kinetic: read-out: Kinetic_solubility
[5] = Passive permeability in MDCK cells at 2 uM after 90 mins by LC-MS/MS analysis; type: ADME, cell-based, Canis lupus familiaris; conditions: dog; for Papp at […], 2 µM: MDCK, read-out: permeability; for permeability: mdck, 2 µM
Outline: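 Low-efflux MDCK cells (MDCK-LE) on 96-well inserts, used on day 4. Monodirectional transport of 2 μM drug in transport buffer with 0.1% DMSO at 37 °C. Donor and receiver sampled at 0 and 90 min for LC−MS/MS. Donor pH 6.5 and 7.4, receiver pH 7.4.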

[6] = Lipophilicity, log D of the compound at pH 7.4; conditions: buffer

SMILES	IC50 [1] [µM]	Ki [2] [µM]	IC50 (KARPAS-422; Homo sapiens, KARPAS-422, 72 h) [µM]	microsomal CLint at 1 µM [3] [µL/min/mg]	solubility kinetic [4] [µM]	Papp at […], 2 µM [5] [nm/s]	logD ([6]; pH 7.4, logD)	IC50 (KARPAS-422; karpas-422) [µM]	permeability [5] [nm/s]	logD ([6]; pH 7.4)	Kinetic_solubility [4] [µM]
Cc1cc(C)c(CN2CCc3c(Cl)cc([C@H](CO)[C@H]4CCOC4)c(Cl)c3C2=O)c(=O)[nH]1	0.01	0.00024	0.015	21.3	570 (≈ 265 µg/mL)	29	2				
Cc1cc(C)c(CN2CCc3c(Cl)cc([C@@H](CO)[C@H]4CCCO4)c(Cl)c3C2=O)c(=O)[nH]1	1.02	0.11	0.535	43	576 (≈ 268 µg/mL)	85	2.5				
CCC(CO)c1cc(Cl)c2c(c1Cl)C(=O)N(Cc1c(C)cc(C)[nH]c1=O)CC2 (stereo in doubt; (-)-5b)	0.682	0.014		67.6	443 (≈ 188 µg/mL)			0.502	109	2.9	
Cc1cc(C)c(CN2CCc3c(Cl)cc([C@@H](C)CO)c(Cl)c3C2=O)c(=O)[nH]1	1.04	0.26	1.5	12.4	143 (≈ 58.5 µg/mL)	150	2.5				
COc1cc(C)[nH]c(=O)c1CN1CCc2c(Cl)cc([C@H](O)C3COC3)c(Cl)c2C1=O	0.099	0.0015	0.108	< 8	234 (≈ 106 µg/mL)	7	1.4				
Cc1cc(C)c(CN2CCc3c(Cl)cc(C(CO)C4CCOC4)c(Cl)c3C2=O)c(=O)[nH]1 (stereo in doubt)	1.01	0.15		20	522 (≈ 243 µg/mL)			1.04	27		
COC(c1cc(Cl)c2c(c1Cl)C(=O)N(Cc1c(C)cc(C)[nH]c1=O)CC2)C1CCOCC1 (single isomer, unassigned; (-))	1.46	0.31		130				1.15	165	3.5	57.2
Cc1cc(C)c(CN2CCc3c(Cl)cc(C(CO)c4ccon4)c(Cl)c3C2=O)c(=O)[nH]1 (stereo in doubt; (-)-21b)				22.7				2.49	86		481
CCC(OC)c1cc(Cl)c2c(c1Cl)C(=O)N(Cc1c(C)cc(C)[nH]c1=O)CC2 (single isomer, unassigned; (-))	0.065	0.008	0.27	119	44 (≈ 18.6 µg/mL)				135		
COC(C)c1cc(Cl)c2c(c1Cl)C(=O)N(Cc1c(C)cc(C)[nH]c1=O)CC2 (single isomer, unassigned; (+))				190	49 (≈ 20.1 µg/mL)			0.696	376	3.4	
COC(c1cc(Cl)c2c(c1Cl)C(=O)N(Cc1c(C)cc(C)[nH]c1=O)CC2)C1CCOC1 (single isomer, unassigned; (-))	1.1	0.13		136	415 (≈ 193 µg/mL)			0.175	184		
Cc1cc(C)c(CN2CCc3c(Cl)cc(C(CO)C4CCOCC4)c(Cl)c3C2=O)c(=O)[nH]1 (stereo in doubt; (+)-8b)	14.8	3.27		34.7	496 (≈ 238 µg/mL)			4.4	29		
COC(c1cc(Cl)c2c(c1Cl)C(=O)N(Cc1c(C)cc(C)[nH]c1=O)CC2)C1CCN(C(C)=O)CC1 (single isomer, unassigned; (-))				50.3				1.62	81		498
